These results are taken from ChEMBL document CHEMBL1157808, “Synthesis and biological evaluation of phenolic 4,5-dihydroisoxazoles and 3-hydroxy ketones as estrogen receptor alpha and beta agonists” (Bioorg Med Chem, 2010).

Activity calls are given as the source filed them. No cut-off for these calls is given here.

The species entered for assay [1] is Homo sapiens. As to the kind of experiment: Selectivity ratio of relative binding affinity for human ERalpha to relative binding affinity for human ERbeta. In a few lines: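 COS-1 cells in DMEM with 10% delipidated FBS were transfected for 24 h with human ERα or ERβ vector (pSG5-hERα/β). Cells were washed, lysed in 0.5 M NaOH at 56 °C for 15 min and counted by scintillation, with nonspecific binding subtracted.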

The target of assay [2] is T1, Estrogen receptor (Homo sapiens) (UniProt P03372).
T1 sequence (whole entry): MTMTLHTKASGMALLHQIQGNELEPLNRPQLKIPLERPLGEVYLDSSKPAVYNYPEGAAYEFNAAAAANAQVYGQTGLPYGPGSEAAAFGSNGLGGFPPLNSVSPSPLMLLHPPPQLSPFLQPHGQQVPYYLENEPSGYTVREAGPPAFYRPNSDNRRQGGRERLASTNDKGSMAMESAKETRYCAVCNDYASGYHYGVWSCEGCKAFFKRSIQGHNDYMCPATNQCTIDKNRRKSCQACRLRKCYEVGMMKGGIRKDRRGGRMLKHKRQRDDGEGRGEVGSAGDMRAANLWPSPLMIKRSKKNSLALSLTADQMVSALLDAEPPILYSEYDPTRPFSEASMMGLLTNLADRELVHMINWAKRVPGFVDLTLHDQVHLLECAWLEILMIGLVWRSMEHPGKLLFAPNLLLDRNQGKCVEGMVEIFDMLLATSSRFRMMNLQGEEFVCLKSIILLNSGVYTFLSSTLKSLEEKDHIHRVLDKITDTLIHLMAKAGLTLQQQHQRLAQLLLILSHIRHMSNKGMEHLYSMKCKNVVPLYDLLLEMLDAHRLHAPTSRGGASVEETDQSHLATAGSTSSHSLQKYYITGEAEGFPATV
Put plainly: Agonist activity at ERalpha expressed in HEK293 cells at 10 uM after 24 hrs by luciferase reporter gene assay relative to 3,17-beta-estradiol. Type of assay: functional, cell-based. In a few lines:
(§1)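 HEK293 cells (no endogenous ER) in phenol-free DMEM with 5% delipidated FBS were transfected for 4 h with 5 ng ERα or ERβ expression vector, 75 ng pERE2TATA-LUC reporter and 20 ng pCMVβ. Cells then received 10 μM compound, 10 nM E2 or vehicle (0.1% v/v) for 24 h. Luciferase was normalized to β-galactosidase and expressed as 100% × (test − vehicle)/(E2 − vehicle). Values are means of at least three independent transfections.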
Background: In a reporter assay the amount or activity of a reporter protein is the signal.

In assay [3] the target is Estrogen receptor beta (Homo sapiens) (UniProt Q92731). As to the kind of experiment: Agonist activity at ERbeta expressed in HEK293 cells at 10 uM after 24 hrs by luciferase reporter gene assay relative to 3,17-beta-estradiol. The format is functional, cell-based. In a few lines: as §1
Assay [4] deals with T1, Estrogen receptor (Homo sapiens). Put plainly: Antagonist activity at ERalpha in human MCF7 cells assessed as decrease in 3,17-beta-estradiol-induced pS2 gene expression at 1 uM after 24 hrs by real-time quantitative PCR analysis. The format is functional, cell-based. In a few lines: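 Competition format: MCF-7 cells were first grown overnight in phenol red-free DMEM with 5% charcoal-stripped FBS. They were then co-treated for 24 h with 10 nM E2 plus 1 μM compound. Total RNA was extracted and pS2 mRNA was quantified by TaqMan real-time qPCR, normalized to RPLPO.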

The target is the same in assay [5]. Put plainly: Induction of ERalpha-mediated pS2 gene expression in human MCF7 cells at 10 uM after 24 hrs by real-time quantitative PCR analysis. The format is cell-based.
For assay [6] the target is unchanged. Put plainly: Induction of ERalpha-mediated pS2 gene expression in human MCF7 cells at 10 nM after 24 hrs by real-time quantitative PCR analysis. Type of assay: cell-based. In outline: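 MCF-7 cells were grown overnight in phenol red-free DMEM with 5% charcoal-stripped FBS. They were then exposed to ligand at 10 nM final or to solvent for 6 h or 24 h. Total RNA was extracted and reverse-transcribed. pS2 mRNA was measured by TaqMan real-time qPCR with RPLPO as reference and reported as fold change relative to control.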

Sequence of Estrogen receptor beta (Homo sapiens) (Q92731 whole entry): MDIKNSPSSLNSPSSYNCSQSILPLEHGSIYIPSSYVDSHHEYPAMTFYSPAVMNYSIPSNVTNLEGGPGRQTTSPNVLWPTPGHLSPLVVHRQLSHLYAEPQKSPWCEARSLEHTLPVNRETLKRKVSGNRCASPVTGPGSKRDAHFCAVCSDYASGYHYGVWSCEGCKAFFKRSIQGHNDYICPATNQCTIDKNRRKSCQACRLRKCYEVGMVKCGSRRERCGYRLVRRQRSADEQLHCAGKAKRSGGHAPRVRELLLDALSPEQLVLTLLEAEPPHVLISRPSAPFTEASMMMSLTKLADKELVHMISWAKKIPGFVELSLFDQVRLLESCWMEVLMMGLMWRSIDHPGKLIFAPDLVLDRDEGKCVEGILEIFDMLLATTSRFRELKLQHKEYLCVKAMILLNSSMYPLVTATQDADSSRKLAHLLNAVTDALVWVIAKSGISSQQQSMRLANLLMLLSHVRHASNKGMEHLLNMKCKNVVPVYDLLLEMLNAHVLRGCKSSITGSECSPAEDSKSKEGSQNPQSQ

Take `O=C(CCCc1ccccc1)CC(O)c1ccccc1` (stereo in doubt; 48a): the Ratio in assay [1] was found to be 0.7.
For `CC1(c2ccccc2)CC(CCCc2ccc(O)cc2)=NO1` (single isomer, unassigned; 46b), the Activity in assay [2] stood at 13.6%; in assay [3], 10.6%. Besides, the Ratio in assay [1] is 1.
Turning to `Oc1ccc(CCC2=NOC(Cc3ccccc3)C2)cc1` (single isomer, unassigned; 3a), in assay [1], the Ratio was 6.
Take `c1ccc(CCCC2=NOC(c3ccccc3)C2)cc1` (stereo in doubt; 43b): the Activity came to 11.5% in assay [2] and 17.2% in assay [3]. In addition, in assay [1], the Ratio stood at 1.
The corresponding values for `O=C(CCc1cccc(O)c1)CC(O)CCc1ccccc1` (racemic) are 87.3%, 48.1% and 106.
For `Oc1cccc(CCC2=NOC(CCc3ccccc3)C2)c1` (single isomer, unassigned), the Activity came to 3% in assay [2] and 3.6% in assay [3].
On the same counts, the results for `CC1(c2ccccc2)CC(CCc2ccc(O)cc2)=NO1` (single isomer, unassigned; 39a) are 39.7% and 18%.
For `Oc1ccc(CC2CC(CCCc3ccc(O)c(O)c3)=NO2)cc1` (single isomer, unassigned; 28b), the values for the Activity in assay [2] and in assay [3] were 1.4% and -0.7%, respectively.
With `Oc1ccccc1CCC1=NOC(CCc2ccccc2)C1` (single isomer, unassigned), the Activity in assay [2] was 4.5%; in assay [3], 4.2%.
On to `Oc1ccc(CCC2=NOC(CCc3ccccc3)C2)cc1` (single isomer, unassigned), for which the Activity in assay [2] turned out to be 62.8%; in assay [3], 15.4%.
Turning to `c1ccc(CCC2=NOC(c3ccccc3)C2)cc1` (single isomer, unassigned), the results for the Activity in assay [2] and in assay [3] were 11.2% and 8.1%, respectively.
Regarding `CC(O)(CC(=O)CCCc1ccc(O)cc1)c1ccccc1` (racemic), the figures for the Activity in assay [2] and in assay [3] were 90.9% and 103%, respectively. The Ratio in assay [1] came out at 8.
On to `O=C(CCCc1ccc(O)c(O)c1)CC(O)Cc1ccccc1` (racemic), for which the Activity in assay [2] is -0.5%; in assay [3] it was -0.8%.
As for `c1ccc(CCC2=NOC(CCc3ccccc3)C2)cc1` (stereo unspecified), the Activity in assay [2] was 43.9%; in assay [3], -0.4%.
For orientation: inhibition means the change of the read-out against control, counted positive when it falls. As to `Oc1ccc(CCCC2=NOC(c3ccccc3)C2)cc1` (single isomer, unassigned; 45b), the inhibition in assay [4] is 27%. The Activity in assay [2] turned out to be 65%; in assay [3] it was 77.1%. For the same molecule, the outcome in assay [5] and in assay [6] was inactive. The Ratio in assay [1] stood at 41.
Regarding `O=C(CCCc1ccc(O)c(O)c1)CC(O)Cc1ccc(O)cc1` (racemic), the Activity in assay [2] was 0.5%; in assay [3] it was -0.6%.
With `O=C(CCc1ccc(O)cc1)CC(O)Cc1ccc(F)cc1` (racemic), the results for the Activity in assay [2] and in assay [3] were 28.6% and 21.2%, respectively.
In the case of `CC1(c2ccccc2)CC(CCCc2ccccc2)=NO1` (racemic), the Activity in assay [2] is 69.5%; in assay [3] it was 15.5%. The Ratio in assay [1] is 1.5.
The corresponding values for `Oc1ccc(CCC2=NOC(Cc3ccccc3)C2)cc1` (single isomer, unassigned; 3b) are 24.3%, 41.5% and 0.5.
With `Oc1ccc(CCCC2=NOC(Cc3ccc(O)cc3)C2)cc1` (stereo in doubt; 26a), the Activity is 14.4% in assay [2] and -0.9% in assay [3].
The corresponding values for `CC1(c2ccccc2)CC(CCc2ccccc2)=NO1` (single isomer, unassigned; 36b) are 10.9% and -7.3%.
For `c1ccc(CCC2=NOC(Cc3ccccc3)C2)cc1` (single isomer, unassigned), the Activity in assay [2] was determined as 38.2%; in assay [3], 1.3%.
On to `O=C(CCc1ccccc1O)CC(O)Cc1ccccc1` (racemic), for which the Activity in assay [2] came to 45.2%; in assay [3], 5.1%.
Regarding `O=C(CCCc1ccc(O)cc1)CC(O)c1ccccc1` (single isomer, unassigned; 50b), the inhibition in assay [4] was 29%. The Activity in assay [2] worked out at 140%; in assay [3] it was 155%. For the same molecule, the Ratio in assay [1] turned out to be 5. The result in assay [6] was Active.
As to `CC(O)(CC(=O)CCc1ccc(O)cc1)c1ccccc1` (racemic), the Activity came to 80.3% in assay [2] and 116% in assay [3].
For the molecule `O=C(CCCc1ccc(O)cc1)CC(O)Cc1ccccc1` (racemic), the figures for the Activity in assay [2] and in assay [3] were 105% and 82.3%, respectively. Moreover, the Ratio in assay [1] amounted to 11.
As for `Fc1ccc(CC2CC(CCc3ccccc3)=NO2)cc1` (single isomer, unassigned), the Activity was 28.9% in assay [2] and 7.4% in assay [3].
In the case of `Oc1ccccc1CCC1=NOC(Cc2ccc(F)cc2)C1` (stereo unspecified), the Activity is 11.1% in assay [2] and -2.4% in assay [3].
As to `O=C(CCc1ccc(O)cc1)CC(O)CCc1ccccc1` (racemic), the Activity is 46.8% in assay [2] and 10.1% in assay [3]. For the same molecule, in assay [1], the Ratio worked out at 0.3.
Turning to `Oc1ccccc1CCC1=NOC(Cc2ccccc2)C1` (single isomer, unassigned), the Activity came to 39.7% in assay [2] and 30.5% in assay [3].
Take `CC(O)(CC(=O)CCCc1ccccc1)c1ccccc1` (racemic): the Activity turned out to be 83.3% in assay [2] and 15.1% in assay [3]. In addition, the Ratio in assay [1] stood at 2.
As to `O=C(CCc1ccc(O)cc1)CC(O)Cc1ccccc1` (racemic), the Activity was 55% in assay [2] and 107% in assay [3]. The Ratio in assay [1] was found to be 0.2.
On the same counts, the results for `CC1(c2ccccc2)CC(CCCc2ccc(O)cc2)=NO1` (single isomer, unassigned; 46a) are 14.4%, -0.9% and 13.
On to `Oc1ccc(CC2CC(CCCc3ccccc3)=NO2)cc1` (single isomer, unassigned; 25b), for which the Activity in assay [2] came to 97.2%; in assay [3] it was 17%.
On to `Oc1ccc(CCCC2=NOC(Cc3ccc(O)cc3)C2)cc1` (single isomer, unassigned), for which the Activity in assay [2] is 13.6%; in assay [3], 10.6%.
Consider `Oc1ccccc1CCC1=NOC(CCc2ccccc2)C1` (stereo in doubt; 16b), for which the Activity in assay [2] turned out to be 21.8%; in assay [3], 2.6%.
For the molecule `O=C(CCCc1ccc(O)cc1)CC(O)Cc1ccc(O)cc1` (stereo in doubt; form 2), the Activity in assay [2] came to 15.4%; in assay [3], 1.8%.
`Oc1ccc(CCCC2=NOC(Cc3ccccc3)C2)cc1O` (single isomer, unassigned; 27a): the Activity in assay [2] came out at 0.3%; in assay [3], 1.3%.
The corresponding values for `O=C(CCCc1ccc(O)cc1)CC(O)Cc1ccc(O)cc1` (stereo in doubt; form 1) are 87.4% and 108%.
For the molecule `O=C(CCCc1ccccc1)CC(O)c1ccccc1` (single isomer, unassigned), the Activity in assay [2] was 59.3%; in assay [3], 28.2%. The Ratio in assay [1] stood at 5.
Turning to `CC1(c2ccccc2)CC(CCc2ccccc2O)=NO1` (single isomer, unassigned; 37a), the values for the Activity in assay [2] and in assay [3] were 11.8% and -0.4%, respectively.
On the same counts, the results for `Oc1ccc(CCC2=NOC(Cc3ccc(F)cc3)C2)cc1` (single isomer, unassigned) are 5.7% and 4.4%.
